Assay results taken from ChEMBL document CHEMBL3632558, “Synthesis, antimycobacterial and antibacterial activity of l-[(1R,2S)-2-fluorocyclopropyl]naphthyridone derivatives containing an oxime-functionalized pyrrolidine moiety” (2015).
In brackets after ≈: the same amount, converted by molar mass.

What was measured:
Type in all cases: functional
Enterococcus faecium [1] = assay: Antibacterial activity against Enterococcus faecium 14-5 after 18 to 24 hrs
Outline: (§1)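 MIC by standard NCCLS reference procedure (M100-S11); lowest concentration of compound inhibiting visible bacterial growth after incubation at 35 °C for 18–24 h, read as complete inhibition of growth. Ciprofloxacin, levofloxacin and moxifloxacin run alongside as reference agents.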

Escherichia coli [2] = assay: Antibacterial activity against Escherichia coli 14-2 after 18 to 24 hrs; outline: as §1
[3] = system: Staphylococcus epidermidis; assay: Antibacterial activity against methicillin-resistant Staphylococcus epidermidis 14-22 after 18 to 24 hrs
Escherichia coli [4] = assay: Antibacterial activity against Escherichia coli 14-1 after 18 to 24 hrs; outline: as §1
Pseudomonas aeruginosa [5] = assay: Antibacterial activity against Pseudomonas aeruginosa 14-19 after 18 to 24 hrs; outline: as §1
[6] = system: Staphylococcus epidermidis; assay: Antibacterial activity against methicillin-resistant Staphylococcus epidermidis 14-39 after 18 to 24 hrs
Enterococcus faecium [7] = assay: Antibacterial activity against Enterococcus faecium 14-6 after 18 to 24 hrs; outline: as §1
Staphylococcus aureus [8] = assay: Antibacterial activity against methicillin-sensitive Staphylococcus aureus 14-2 after 18 to 24 hrs; outline: as §1
[9] = system: Staphylococcus epidermidis; assay: Antibacterial activity against methicillin-resistant Staphylococcus epidermidis 14-37 after 18 to 24 hrs
Enterococcus faecium [10] = assay: Antibacterial activity against Enterococcus faecium 14-2 after 18 to 24 hrs; outline: as §1
Staphylococcus aureus [11] = assay: Antibacterial activity against methicillin-resistant Staphylococcus aureus 14-4 after 18 to 24 hrs
Pseudomonas aeruginosa [12] = assay: Antibacterial activity against Pseudomonas aeruginosa 14-15 after 18 to 24 hrs; outline: as §1
[13] = system: Staphylococcus epidermidis; assay: Antibacterial activity against methicillin-resistant Staphylococcus epidermidis 14-21 after 18 to 24 hrs
Klebsiella pneumoniae [14] = assay: Antibacterial activity against Klebsiella pneumoniae 14-4 after 18 to 24 hrs; outline: as §1
Klebsiella pneumoniae [15] = assay: Antibacterial activity against ESBL-positive Klebsiella pneumoniae 14-18 after 18 to 24 hrs; outline: as §1
Staphylococcus aureus [16] = assay: Antibacterial activity against methicillin-sensitive Staphylococcus aureus 14-3 after 18 to 24 hrs; outline: as §1
Staphylococcus aureus [17] = assay: Antibacterial activity against Staphylococcus aureus CMCC 26003 after 18 to 24 hrs; outline: as §1
[18] = system: Mycobacterium tuberculosis; assay: Antimycobacterial activity against Mycobacterium tuberculosis H37Rv ATCC 27294 by alamar blue assay
Outline: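 Microplate Alamar Blue Assay; MIC is the lowest concentration giving ≥90% reduction in fluorescence relative to the mean of replicate bacterium-only controls. MDR strain 6133 is resistant to isoniazid and rifampicin.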

Klebsiella pneumoniae [19] = assay: Antibacterial activity against Klebsiella pneumoniae 14-3 after 18 to 24 hrs; outline: as §1
Klebsiella pneumoniae [20] = assay: Antibacterial activity against ESBL-positive Klebsiella pneumoniae 14-19 after 18 to 24 hrs; outline: as §1
Staphylococcus aureus [21] = assay: Antibacterial activity against methicillin-sensitive Staphylococcus aureus 14-4 after 18 to 24 hrs; outline: as §1
Pseudomonas aeruginosa [22] = assay: Antibacterial activity against Pseudomonas aeruginosa 14-9 after 18 to 24 hrs; outline: as §1
Pseudomonas aeruginosa [23] = assay: Antibacterial activity against Pseudomonas aeruginosa 14-14 after 18 to 24 hrs; outline: as §1
Escherichia coli [24] = assay: Antibacterial activity against ESBL-positive Escherichia coli 14-1 after 18 to 24 hrs; outline: as §1
[25] = system: Staphylococcus epidermidis; assay: Antibacterial activity against methicillin-sensitive Staphylococcus epidermidis 14-2 after 18 to 24 hrs; outline: as §1
Enterococcus faecium [26] = assay: Antibacterial activity against Enterococcus faecium 14-1 after 18 to 24 hrs; outline: as §1
Escherichia coli [27] = assay: Antibacterial activity against Escherichia coli ATCC 25922 after 18 to 24 hrs; outline: as §1
Staphylococcus aureus [28] = assay: Antibacterial activity against methicillin-resistant Staphylococcus aureus 14-5 after 18 to 24 hrs
Staphylococcus aureus [29] = assay: Antibacterial activity against methicillin-sensitive Staphylococcus aureus 14-1 after 18 to 24 hrs; outline: as §1
Escherichia coli [30] = assay: Antibacterial activity against ESBL-positive Escherichia coli 14-2 after 18 to 24 hrs; outline: as §1
Enterococcus faecalis [31] = assay: Antibacterial activity against Enterococcus faecalis 14-1 after 18 to 24 hrs; outline: as §1
Pseudomonas aeruginosa [32] = assay: Antibacterial activity against Pseudomonas aeruginosa ATCC 27853 after 18 to 24 hrs; outline: as §1
Klebsiella pneumoniae [33] = assay: Antibacterial activity against Klebsiella pneumoniae 14-1 after 18 to 24 hrs; outline: as §1
Klebsiella pneumoniae [34] = assay: Antibacterial activity against Klebsiella pneumoniae 14-2 after 18 to 24 hrs; outline: as §1
Pseudomonas aeruginosa [35] = assay: Antibacterial activity against Pseudomonas aeruginosa 14-16 after 18 to 24 hrs; outline: as §1
Klebsiella pneumoniae [36] = assay: Antibacterial activity against ESBL-positive Klebsiella pneumoniae 14-17 after 18 to 24 hrs; outline: as §1
Streptococcus pneumoniae = assay: Antibacterial activity against Streptococcus pneumoniae ATCC 19615 after 18 to 24 hrs; outline: as §1
Enterococcus faecalis [37] = assay: Antibacterial activity against Enterococcus faecalis 14-2 after 18 to 24 hrs; outline: as §1

SMILES | MIC (Enterococcus faecium [1]) [µg/mL] | MIC (Escherichia coli [2]) [µg/mL] | MIC [3] [µg/mL] | MIC (Escherichia coli [4]) [µg/mL] | MIC (Pseudomonas aeruginosa [5]) [µg/mL] | MIC [6] [µg/mL] | MIC (Enterococcus faecium [7]) [µg/mL] | MIC (Staphylococcus aureus [8]) [µg/mL] | MIC [9] [µg/mL] | MIC (Enterococcus faecium [10]) [µg/mL] | MIC (Staphylococcus aureus [11]) [µg/mL] | MIC (Pseudomonas aeruginosa [12]) [µg/mL] | MIC [13] [µg/mL] | MIC (Klebsiella pneumoniae [14]) [µg/mL] | MIC (Klebsiella pneumoniae [15]) [µg/mL] | MIC (Staphylococcus aureus [16]) [µg/mL] | MIC (Staphylococcus aureus [17]) [µg/mL] | MIC90 [18] [µg/mL] | MIC (Klebsiella pneumoniae [19]) [µg/mL] | MIC (Klebsiella pneumoniae [20]) [µg/mL] | also measured
NCC1CN(c2nc3c(cc2F)c(=O)c(C(=O)O)cn3[C@@H]2C[C@@H]2F)C/C1=N\OCc1ccc2c(c1)OCO2 (stereo partly specified) | 8 (≈ 15.2 µM) | 32 (≈ 60.7 µM) | 4 (≈ 7.58 µM) | 32 (≈ 60.7 µM) | 8 (≈ 15.2 µM) | 8 (≈ 15.2 µM) | 4 (≈ 7.58 µM) | < 0.008 | 6 (≈ 11.4 µM) | 1 (≈ 1.9 µM) | 16 (≈ 30.3 µM) | 8 (≈ 15.2 µM) | 4 (≈ 7.58 µM) | 128 (≈ 243 µM) | 4 (≈ 7.58 µM) | 8 (≈ 15.2 µM) | < 0.008 | < 0.25 | 128 (≈ 243 µM) | 128 (≈ 243 µM) | MIC (Staphylococcus aureus [21]): < 0.008 µg/mL; MIC (Pseudomonas aeruginosa [22]): 8 µg/mL (≈ 15.2 µM); MIC (Pseudomonas aeruginosa [23]): 8 µg/mL (≈ 15.2 µM); MIC (Escherichia coli [24]): 8 µg/mL (≈ 15.2 µM); MIC [25]: 32 µg/mL (≈ 60.7 µM); MIC (Enterococcus faecium [26]): 1 µg/mL (≈ 1.9 µM); MIC (Escherichia coli [27]): < 0.008 µg/mL; MIC (Staphylococcus aureus [28]): 8 µg/mL (≈ 15.2 µM); MIC (Staphylococcus aureus [29]): 4 µg/mL (≈ 7.58 µM); MIC (Escherichia coli [30]): 64 µg/mL (≈ 121 µM); MIC (Enterococcus faecalis [31]): 16 µg/mL (≈ 30.3 µM); MIC (Pseudomonas aeruginosa [32]): 8 µg/mL (≈ 15.2 µM); MIC (Klebsiella pneumoniae [33]): 128 µg/mL (≈ 243 µM); MIC (Klebsiella pneumoniae [34]): 128 µg/mL (≈ 243 µM); MIC (Pseudomonas aeruginosa [35]): 8 µg/mL (≈ 15.2 µM); MIC (Klebsiella pneumoniae [36]): 8 µg/mL (≈ 15.2 µM); MIC (Streptococcus pneumoniae): 0.03 µg/mL (≈ 0.0569 µM); MIC (Enterococcus faecalis [37]): < 0.008 µg/mL
CO/N=C1\CN(c2nc3c(cc2F)c(=O)c(C(=O)O)cn3[C@@H]2C[C@@H]2F)CC1(C)CN (stereo partly specified) | 4 (≈ 9.49 µM) | 32 (≈ 75.9 µM) | 8 (≈ 19 µM) | 32 (≈ 75.9 µM) | 8 (≈ 19 µM) | 8 (≈ 19 µM) | 8 (≈ 19 µM) | 0.015 (≈ 0.0356 µM) | 8 (≈ 19 µM) | 2 (≈ 4.75 µM) | 8 (≈ 19 µM) | 8 (≈ 19 µM) | 2 (≈ 4.75 µM) | 64 (≈ 152 µM) | 4 (≈ 9.49 µM) | < 0.008 | < 0.008 | 0.372 (≈ 0.883 µM) | 128 (≈ 304 µM) | 128 (≈ 304 µM) | MIC (Staphylococcus aureus [21]): 0.015 µg/mL (≈ 0.0356 µM); MIC (Pseudomonas aeruginosa [22]): 4 µg/mL (≈ 9.49 µM); MIC (Pseudomonas aeruginosa [23]): 8 µg/mL (≈ 19 µM); MIC (Escherichia coli [24]): 4 µg/mL (≈ 9.49 µM); MIC [25]: 16 µg/mL (≈ 38 µM); MIC (Enterococcus faecium [26]): 2 µg/mL (≈ 4.75 µM); MIC (Escherichia coli [27]): 0.03 µg/mL (≈ 0.0712 µM); MIC (Staphylococcus aureus [28]): 4 µg/mL (≈ 9.49 µM); MIC (Staphylococcus aureus [29]): 2 µg/mL (≈ 4.75 µM); MIC (Escherichia coli [30]): 64 µg/mL (≈ 152 µM); MIC (Enterococcus faecalis [31]): 32 µg/mL (≈ 75.9 µM); MIC (Pseudomonas aeruginosa [32]): 2 µg/mL (≈ 4.75 µM); MIC (Klebsiella pneumoniae [33]): 128 µg/mL (≈ 304 µM); MIC (Klebsiella pneumoniae [34]): > 128 µg/mL; MIC (Pseudomonas aeruginosa [35]): 8 µg/mL (≈ 19 µM); MIC (Klebsiella pneumoniae [36]): 4 µg/mL (≈ 9.49 µM); MIC (Streptococcus pneumoniae): 0.015 µg/mL (≈ 0.0356 µM); MIC (Enterococcus faecalis [37]): 0.125 µg/mL (≈ 0.297 µM)
